Test results from ChEMBL document CHEMBL4311980, “Discovery of 2-isoxazol-3-yl-acetamide analogues as heat shock protein 90 (HSP90) inhibitors with significant anti-HIV activity” (Eur J Med Chem, 2019).

Legend:
[1] = Cytotoxicity against human TZM-bl cells assessed as maximum non-cytotoxic concentration after 48 hrs by MTT assay; assay type: cell-based; conditions: read-out: MNCC
Outline: (§1)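 Cells were seeded at 25,000/well in complete medium with compound at different concentrations, with untreated and DMSO controls, and incubated 48 h. MTT (5 mg/mL stock) was added for 4 h at 37 °C in the dark. Formazan was dissolved in isopropanol and A570 read. CC50 and highest non-cytotoxic concentration were derived from this assay.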

[2] = test system: Human immunodeficiency virus 1; test: Antiviral activity against HIV-1 NL4-3 infected in human TZM-bl cells assessed as reduction in viral replication at 1000 nM measured at 48 hrs post-infection by steady-glo reporter gene assay relative to control; assay type: functional; conditions: Human immunodeficiency virus 1, NL4-3, TZM-bl
Outline: (§2)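 TZM-bl cells (0.15×10^6/well) were infected with 0.5 MOI HIV-1 NL4-3 12 h after seeding and treated at the highest non-cytotoxic concentration, which was set by MTT assay. At 48 h post-infection, cells were lysed and mixed 1:1 with Steady-Glo substrate, and luminescence was read.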

[3] = test system: Human immunodeficiency virus 1; test: Antiviral activity against HIV1 NL4-3 infected in human TZM-bl cells assessed as reduction in viral replication at 100 nM measured at 48 hrs post-infection by steady-glo reporter gene assay relative to control; assay type: functional; conditions: Human immunodeficiency virus 1, NL4-3, TZM-bl; outline: as §2
[4] = Cytotoxicity against human CEM-GFP cells assessed as reduction in cell viability after 48 hrs by MTT assay; assay type: cell-based; outline: as §1
[5] = test system: Human immunodeficiency virus 1; test: Antiviral activity against HIV-1 NL4-3 infected in human CEM-GFP cells assessed as suppression of viral replication by measuring reduction in p24 level measured at 72 hrs post-infection by ELISA; assay type: functional, organism-based; conditions: Human immunodeficiency virus 1, NL4-3, CEM-GFP
Outline: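 Cells were incubated with 0.5 MOI virus in the presence of polybrene at 37 °C for 4 h with intermittent mixing, then washed and plated in complete RPMI-1640. Compound added at different concentrations, with untreated and DMSO controls. PBMC were PHA-activated. Supernatant p24 measured by capture ELISA (A450) at 72 h. % inhibition calculated relative to untreated cells.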

[6] = Therapeutic index, ratio of CC50 for human CEM-GFP cells to IC50 for antiviral activity against HIV-1 NL4-3 infected in human CEM-GFP cells; assay type: toxicity, cell-based; conditions: read-out: Ratio CC50/IC50
Outline: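 IC50 was determined from p24 ELISA 72 h after 0.5 MOI HIV-1 NL4-3 infection with compound at different concentrations. Therapeutic index = CC50/IC50.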

[7] = test system: Human immunodeficiency virus 1; test: Antiviral activity against HIV1 NL4-3 infected in human TZM-bl cells assessed as reduction in viral replication at 500 nM measured at 48 hrs post-infection by steady-glo reporter gene assay relative to control; assay type: functional; conditions: Human immunodeficiency virus 1, NL4-3, TZM-bl; outline: as §2

| Compound | MNTC at 48 h [1] [nM] | inhibition at 1 µM [2] [%] | inhibition at 0.1 µM [3] [%] | CC50 at 48 h [4] [µM] | IC50 [5] [µM] | selectivity ratio [6] | inhibition at 0.5 µM [7] [%] |
| --- | --- | --- | --- | --- | --- | --- | --- |
| O=C(Cc1cc(-c2ccccc2)on1)Nc1ccc(O)cc1 | 1000 | 13.4 | – | – | – | – | – |
| CCCNC(=O)Cc1cc(-c2ccccc2)on1 | 100 | – | 60.9 | – | – | – | – |
| Cc1cccc(NC(=O)Cc2cc(-c3ccccc3)on2)c1 | 100 | – | 33.3 | – | – | – | – |
| O=C(Cc1cc(-c2ccccc2)on1)Nc1ccccc1 | 1000 | 89.1 | – | 23 | 0.288 | 79.8 | – |
| CCNC(=O)c1noc(-c2cc(C(C)C)c(O)cc2O)c1-c1ccc(CN2CCOCC2)cc1 [LUMINESPIB] | 1000 | 88.3 | – | 31.1 | 0.0663 | 470 | – |
| O=C(Cc1cc(-c2ccccc2)on1)Nc1ccc(F)cc1 | 500 | – | – | 11.8 | 0.0871 | 136 | 85.4 |
| O=C(Cc1cc(-c2ccco2)on1)Nc1ccc(O)cc1 | 1000 | 53.1 | – | – | – | – | – |
| COc1ccc(NC(=O)Cc2cc(-c3ccccc3)on2)cc1 | 1000 | 59.6 | – | – | – | – | – |
| O=C(Cc1cc(-c2ccccc2)on1)Nc1ccccc1O | 1000 | 94.8 | – | 42.9 | 0.253 | 170 | – |
| O=C(Cc1cc(-c2ccccc2)on1)Nc1ccc(Cl)cc1 | 100 | – | 49 | – | – | – | – |
